Only some compounds are listed: those with a hit (about 4.9% of all), similar ones and a draw of the others.
STAT1 inh: inhibitors of IFN-gamma induced STAT1 signaling | NIH 3T3 STAT1-luciferase reporter, luminescence | 200,000 tested, 0.35% active | inhibition, % at 5.5 µM;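 active = inhibition above a set limit, the mean inhibition across all tested compounds plus 3 SD, cut at about 34% in these data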;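 also: 0% = IFN-gamma with DMSO and 100% = IFN-gamma with 300 µM nifuroxazide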
STAT3 act-1: increases IL-6 driven STAT3 reporter signal; AID 871; activation (% of control), % at 5.6 µM; 190,000 tested, 0.91% active; U3A cells, IL-6 STAT3-luciferase reporter, luminescence; 100% = signal with IL-6 EC80 alone;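 active = activation above the screen-wide mean of compound activation plus 3 SD, cut at about 130% in these data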;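 also: 0% = background luminescence of wells with medium and substrate only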
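Material: STAT3-luciferase reporter U3A cells. Controls: IL-6-treated wells, 100% activation. Read-out: % activation versus median of IL-6-stimulated wells. Probe or stimulus: IL-6 stimulus at 33 ng/mL final. Timing: compound 1 h, then IL-6 6 h at 37 °C. Signal: reporter luminescence signal.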
STAT1 act-1: activators of IFN-gamma induced STAT1 signaling; activation (% of control), % at 5.5 µM; 200,000 tested, 2.6% active; NIH 3T3 STAT1-luciferase reporter, luminescence; 100% = IFN-gamma alone, no compound;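 active = activation above the screen-wide mean activation plus 3 SD, cut at about 130% in these data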;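 also: raw ratio to IFN-gamma control signal so 100% means no change and 0% no light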
APP 5'UTR act: activates APP 5'UTR luciferase reporter; SH-SY5Y APP 5'UTR luciferase reporter, luminescence; zero percent = DMSO vehicle wells; activation, % at 2 µM; 190,000 tested, 1% active; AID 1276;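 active = activation above a set limit, based on mean plus 3 SD of controls, cut at about 140% in these data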
NF-kB neuron act: raises NF-kB expression in human neuronal cells. NF-kB reporter expression; active compounds read high. 190,000 tested, 1.6% active. fold change at 12.5 µM; in the data active = fold change above about 3.3
STAT3 blocker: STAT3 signaling inhibition. U3A cells, IL-6 STAT3-luciferase reporter, luminescence; host cell line lacks STAT1. inhibition, % at 5.5 µM. 190,000 tested, 0.89% active;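 active = inhibition above the mean inhibition across all screened compounds plus 3 SD, cut at about 44% in these data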;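 also: 0% = DMSO only wells and 100% = 100 µM nifuroxazide control wells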
STAT3 act-2: STAT3 activation, confirmation assay. shares compounds with STAT3 act-1. U3A STAT3-luciferase reporter, IL-6 potentiation, luminescence; U3A cells lack STAT1; 100 means same as IL-6 alone. potentiation (% of control), % at 5.7 µM. 1,200 tested, 64% active. AID 1267;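 active = percent activation of the STAT3 luciferase reporter above a set limit taken from the earlier primary screen, cut at about 130% in these data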;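 also: 0% = background signal of medium plus substrate and 100% = median of IL-6 with DMSO wells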
NFkB act 2: activates NF-kappaB, counter-screen to STAT3 activators; 1,200 tested, 11% active; shares compounds with STAT3 act-1; human cells, NF-kappaB reporter activation; activation (% of control), % at 5.7 µM; in the data active = activation above about 120%;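 also: reporter induced by TNF-alpha stimulation; 100% = median of stimulated DMSO wells and 0% = no signal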
STAT1 act-2: activates STAT1, counter-screen to STAT3 activators; 1,200 tested, 13% active; activation (% of control), % at 5.7 µM; AID 1318; NIH 3T3 STAT1-luciferase reporter, IFN-gamma, luminescence; shares compounds with STAT3 act-1;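 active = activation above the solvent-only control well mean plus 3 SD, set per screening run, cut at about 120% in these data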;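 also: 100% = IFN-gamma with DMSO median signal so 100% means no change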
Starred values were filed as active, the others as inactive; nt = no result given.

SMILES	STAT1 inh	STAT3 act-1	STAT1 act-1	APP 5'UTR act	NF-kB neuron act	STAT3 blocker	STAT3 act-2	NFkB act 2	STAT1 act-2
Cc1cc(Cl)ccc1C(=O)C1CCCN(C(=O)c2cnsn2)C1 (stereo unspecified)	2.3	97.4	97.7	-30.1	1.09	8.7	nt	nt	nt
CC(C(=O)N1CCc2ccccc21)N1CCc2ccccc2C1 (stereo unspecified)	6.2	146.1*	94.3	10.6	1.03	-47.4	119.1	102.8	101.7
COc1ccc(C)cc1S(=O)(=O)N(C)CC(=O)NC1CCCCCC1	-7.2	136.2*	103.4	1.2	1.13	-37.9	99.5	109.1	97.4
O=C(O)CCNc1cc2ccccc2cc1C(=O)O	-1.2	142.3*	99.5	-22.3	1.06	-45.5	97.4	105.7	104.7
O=[N+]([O-])c1cccc(C(=Nc2ccc(Cl)cc2)NO)c1	5.5	147.8*	95.0	0.5	1.04	-47.3	138.7*	98.4	99.3
Cc1ccc2cccnc2c1NC(=S)NC(=O)c1ccccc1	13.2	153.1*	88.2	nt	0.7	-58.1	151.5*	99.3	91.9
Cc1cccc(C2c3[nH]c4ccccc4c3CCN2C(=O)c2cn(C)c3ccccc3c2=O)n1 (stereo unspecified)	2.2	136.2*	97.8	16.1	0.84	-34.5	118.3	100.6	92.1
COC(=O)c1ccccc1NC1=C/C(=N\S(=O)(=O)c2cccs2)c2ccccc2C1=O	-9.9	137.5*	109.2	-17.8	0.6	-36.1	108.4	112.6	110.2
CN1C(=O)CC(C(=O)Nc2ccccc2F)SC1=Nc1ccc2c(c1)OCO2 (stereo unspecified)	-3.6	103.3	100.2	5.8	1.08	0.9	nt	nt	nt
Cc1ccc(N/N=C2\CS(=O)(=O)N(C)c3ccsc32)cc1	-10.7	140.8*	109.9	60.0	1.54	-49.4	143.5*	120.6*	119.3
COc1ccc(C(=O)COC(=O)c2ccco2)cc1	-18.0	107.8	116.5	65.5	3	-1.8	nt	nt	nt
COc1ccc(-c2cn3cccnc3n2)cc1Br	-7.6	91.2	106.8	-4.4	1.73	13.8	nt	nt	nt
N/C(=N\OC(=O)c1ccc(F)cc1)c1nonc1N	-23.7	97.8	121.1	6.1	1.89	0.1	nt	nt	nt
CCn1cc(C(=O)N2CCc3ccccc32)c(=O)c2cc(S(=O)(=O)N3CCOCC3)ccc21	-6.9	145.9*	106.3	11.9	0.88	-41.7	128.4	105.2	99.3
O=C(c1cc2ccccc2o1)N(C1CC1)C1(C(=O)Nc2ccccc2)CCCC1	7.4	99.7	92.0	-13.1	1.01	8.1	nt	nt	nt
Cc1ccc(-n2nc(C)c3c(-c4cccs4)c(C#N)c(N)nc32)cc1	7.3	144.2*	93.3	3.9	0.86	-46.7	124.5	99.4	103.5
Cc1ccc2cccc(NC(=S)NC(=O)c3ccccc3)c2n1	11.9	168.7*	89.3	2.4	1.1	-68.4	170.5*	111.3	95.3
O=C(Nc1ccc2c(c1)OCO2)c1cc2nc(C3CC3)cc(C(F)(F)F)n2n1	3.8	102.6	96.6	2.0	1.29	1.7	nt	nt	nt
Oc1c(/C=N/Nc2cccc3cccnc23)ccc2ccccc12	1.8	105.0	97.8	86.9	1.76	-4.6	nt	nt	nt
COc1cc(OC)c(NC(=O)c2ccccc2F)cc1Cl	-20.3	137.6*	118.8	0.4	1.33	-45.5	132.2	106.8	116.2
O=C(c1ccc(-c2cccc(C(F)(F)F)c2)o1)N1CCOCC1	-25.2	94.7	117.4	12.6	2.1	8.5	nt	nt	nt
Cc1cc(Br)ccc1NC(=O)CNC(=O)CN(C)Cc1nc2ccccc2c(=O)[nH]1	7.5	116.0	93.2	6.7	1.06	-18.0	nt	nt	nt
CC(C)NC(=O)c1cc2c(-c3ccc(Cl)cc3)nn(C)c2s1	5.6	158.0*	94.9	-12.1	1	-58.3	150.3*	108.9	105.5
CNC(=O)CS(=O)CC(=O)Nc1cc(OCCOC)c(Cl)cc1Cl (stereo unspecified)	-3.4	98.5	101.3	-11.6	1.25	6.8	nt	nt	nt
O=C1NC(=O)C(Nc2cccc3ccccc23)S1 (stereo unspecified)	6.2	141.5*	91.8	4.6	1.06	-45.9	129.0	102.6	94.3
SMILES	STAT1 inh	STAT3 act-1	STAT1 act-1	APP 5'UTR act	NF-kB neuron act	STAT3 blocker	STAT3 act-2	NFkB act 2	STAT1 act-2
C=CCN(Cc1cn(C)nc1-c1cccc(Cl)c1)C1CCS(=O)(=O)C1 (stereo unspecified)	-7.5	111.7	105.3	20.6	1.12	-8.8	nt	nt	nt
COc1cc(/C=N/NC(=O)c2nonc2C)ccc1O	-33.0	111.2	128.5	11.1	1.02	-8.0	nt	nt	nt
O=C(COc1ccccc1Cl)NCCc1ccc2c(c1)OCCO2	7.4	101.6	93.3	-9.1	1.72	-2.4	nt	nt	nt
CCOC(=O)c1ccccc1NC(=O)Cn1c(-c2nonc2N)nc2ccccc21	1.5	136.4*	97.5	-93.1	2.56	-35.6	104.7	129.3*	111.1
CN(C)c1ccc(P(=O)(Nc2ccc([N+](=O)[O-])cc2)N2CCOCC2)c(NC(=O)c2cccs2)c1 (stereo unspecified)	-5.4	140.1*	105.0	-3.6	0.8	-54.5	149.0*	100.8	103.7
CCC(=O)N1CCCc2cc(S(=O)(=O)N3CCN(c4ncccn4)CC3)ccc21	1.7	92.8	98.5	-1.9	0.72	16.9	nt	nt	nt
Cc1nn(-c2ccccc2)c2c1C(c1cccs1)C(C#N)=C(N)O2 (stereo unspecified)	14.8	148.5*	86.5	6.4	1.06	-49.1	129.1	102.2	94.6
c1ccc2c(-c3nnc(SCc4cn5ccccc5n4)o3)c[nH]c2c1	1.7	90.6	98.5	53.3	1.41	11.6	nt	nt	nt
COc1nc2c(C)cccc2cc1-c1noc(-c2ccco2)n1	9.4	163.3*	91.3	7.3	1.19	-69.7	143.6*	108.6	98.7
Cn1c(C(=O)Nc2ccccc2)cc2sccc21	-13.8	163.0*	112.3	32.5	1.57	-78.7	144.0*	122.7*	133.7*
